Published values from different studies.
Target: Aurora kinase A (AURKA, Homo sapiens, UniProt O14965)
One construct used (O14965 1-403): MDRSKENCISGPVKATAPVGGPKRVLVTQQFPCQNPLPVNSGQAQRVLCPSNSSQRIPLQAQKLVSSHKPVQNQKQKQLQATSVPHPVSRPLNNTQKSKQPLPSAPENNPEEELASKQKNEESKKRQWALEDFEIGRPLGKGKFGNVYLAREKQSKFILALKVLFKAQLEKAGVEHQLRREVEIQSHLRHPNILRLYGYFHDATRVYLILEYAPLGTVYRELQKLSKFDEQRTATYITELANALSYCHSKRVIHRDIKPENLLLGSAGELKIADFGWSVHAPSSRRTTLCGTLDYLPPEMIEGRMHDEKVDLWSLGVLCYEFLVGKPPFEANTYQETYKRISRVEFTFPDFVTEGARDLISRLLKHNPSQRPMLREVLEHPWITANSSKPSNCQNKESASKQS

| SMILES | test | conditions | remaining binding |
| --- | --- | --- | --- |
| C[C@@H]1CN(c2ccc3ncc(-c4ccc5[nH]nc(C6CC6)c5c4)n3n2)C[C@H](C)O1 | binding, competition with immobilised ligand | 0.5 µM | 85% |
| O=c1nc(-c2ccccn2)sc2ccccc12 | cell-free assay, competition with immobilised ligand | 1 µM | 87% |
| c1cnn2ncc(-c3ccnc(N4CCC45COC5)n3)c2c1 | binding | 1 µM | 90% |
| Nc1ncc2c(n1)-c1c([nH]c3ccc(C#CC4CC4)cc13)CCCC2 | binding, competition with immobilised ligand | 1 µM | 80% |
| F[C@@H]1CCN(c2nccc(-c3cnn4ncccc34)n2)C1 | binding | 1 µM | 91% |
| COc1ccc2cc(OCC3(C(=O)O)CN(C(=O)c4ccc(F)cc4)C3)ccc2c1 | cell-free assay, competition with immobilised ligand | 1 µM | 100% |
| C[C@@H]1CCN(c2nccc(-c3cnn4ncccc34)n2)C1 | binding | 1 µM | 92% |
| O=C(NS(=O)(=O)c1ccc(NCC2CCOCC2)c([N+](=O)[O-])c1)c1ccc(N2CCN(Cc3ccc(C(F)(F)F)cc3-c3ccc(Cl)cc3)CC2)cc1Oc1cnc2[nH]ccc2c1 | cell-free assay, competition with immobilised ligand | 1 µM | 96% |
| O=C(c1ccc(Nc2ncc(Cl)c(-c3ccc(Cl)s3)n2)cc1)N1CCC(N2CCCC2)CC1 | binding, competition with immobilised ligand | 1 µM | 1.9% |
| O=C(NCC1CCOCC1)c1n[nH]cc1NC(=O)c1c(F)cccc1F | binding, competition with immobilised ligand | 1 µM | 87% |
| Cc1cnc(Nc2ccc(C(=O)N3CCC(N4CCCC4)CC3)cc2)nc1-c1cc2ccccc2s1 | binding, competition with immobilised ligand | 1 µM | 2% |
| O=C(NCc1ncc(C(F)(F)F)cc1Cl)c1ccc2c(c1)C1(CCS(=O)(=O)CC1)[C@@H](C1CC1)N2S(=O)(=O)c1ccc(F)cc1 | cell-free assay, competition with immobilised ligand | 1 µM | 81% |
| CNC(=O)[C@@H]1CC[C@@H](n2c(-c3ccc4cnccc4c3)nc3ccc(C(=O)NCc4cccc(C(N)=O)c4)cc32)C1 | binding, competition with immobilised ligand | 1 µM | 100% |
| N[C@@H]1CCN(c2nccc(-c3cnn4ncccc34)n2)C1 | binding | 1 µM | 100% |
| CCN1CCN(Cc2ccc(C(=O)Nc3ccc(C)c(Oc4ccc5c(c4)CC(=O)N5)c3)cc2C(F)(F)F)CC1 | binding, competition with immobilised ligand | 1 µM | 100% |
| O=C(NCCCN1CCOCC1)c1ccc(Nc2ncc(Cl)c(-c3ccc(Cl)s3)n2)cc1 | binding, competition with immobilised ligand | 1 µM | 12% |
| CS(=O)(=O)NCC[C@H](NC(=O)c1cncc2c1cnn2-c1ccc(F)cc1)c1ccnc(S(C)(=O)=O)c1 | cell-free assay, competition with immobilised ligand | 1 µM | 100% |
| COc1ncc2cc3ccccc3nc2c1C#N | cell-free assay, competition with immobilised ligand | 5 µM | 100% |
| Cc1c(NC(=O)c2cc(C(N)=O)nc3cc(F)ccc23)c(C(F)(F)F)nn1Cc1ccc(C(C)(C)C)cc1 | cell-free assay, competition with immobilised ligand | 1 µM | 100% |
| Cc1cnn2ncc(-c3ccnc(N(C)C)n3)c2c1 | binding | 1 µM | 99% |
| C[C@H](c1ccc(F)cc1)N(Cc1cccc(C(=O)O)c1)C(=O)c1cnc2ccccc2c1 | cell-free assay, competition with immobilised ligand | 1 µM | 100% |
| CN(c1nccc(-c2cnn3ncccc23)n1)C1CC1 | binding | 1 µM | 84% |
| C[C@@H](c1ccc(-n2cnc3c(N)ncnc32)cc1)N1CCc2nn(C)c(Cc3ccccc3)c2C1=O | binding, competition with immobilised ligand | 0.1 µM | 73% |
| CN(C)c1ncc(F)c(-c2cnn3ncccc23)n1 | binding | 1 µM | 100% |
| c1cncc(-c2cccc(Nc3nccc(NC4CCCCC4)n3)c2)c1 | binding, competition with immobilised ligand | 10 µM | 5.9% |
